# Measurements published in paper PMC9392492 (International Journal of Nanomedicine, 2022).
# Columns and labels:
# Assay type in all cases: in vivo
# [1] = tested on: acetic acid-induced writhing in mice; assay: Acetic acid writhing test; settings: i.g.; RJ-III 0.10 mg/kg, aspirin 200 mg/kg
# How it was run: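 Fasted ICR mice (18–22 g, both sexes), n = 10 per group, received free or SLN-formulated test compound (0.10 mg/kg), aspirin (200 mg/kg) or 0.9% saline, all i.g. Then 0.8% acetic acid (10 mL/kg, i.p.) was injected at 15 or 45 min post-dose, in two separate experiments. Abdominal contortions and hind-paw extensions were counted for 30 min.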
# [2] = tested on: hot-plate nociception in mice; assay: Hot plate test; settings: RJ-III 0.2 mg/kg, aspirin 300 mg/kg
# How it was run: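 Baseline latency (paw lick or jump) on a 53 ± 0.5°C plate was taken three times, 15 min apart. Mice under 5 s or over 30 s were excluded. Fasted ICR mice (n = 10) then received free or SLN-formulated test compound (0.20 mg/kg), aspirin or saline, all i.g. Latency was re-measured at 15 and 45 min, with a 30 s cutoff.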
# [3] = tested on: formalin-induced nociception in mice; assay: Formalin test; settings: formalin 15 min after i.g. administration; RJ-III 0.10 mg/kg, aspirin 200 mg/kg
# How it was run: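 Fasted ICR mice, n = 10 per group, were dosed i.g. with free or SLN-formulated test compound (0.10 mg/kg), aspirin (200 mg/kg) or saline. Then 25 μL of 2.5% formalin was injected s.c. into the left hind paw at 15 or 45 min post-dose, in separate experiments. Licking/biting time (s) was scored at 0–5 min (phase I) and 15–30 min (phase II).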
compound,measurement,setting,value
CC(=O)Oc1ccccc1C(=O)O [aspirin],change in number of writhes between 15 and 45 min,[1],statistically increases
same,latency time compared to pretreatment,[2]; 15 min after i.g. administration,increased the latency time
same,antinociception relative to pretreatment,[2]; 45 min after i.g. administration,no significant analgesic effect
same,phase I response (licking time) vs normal saline,[3],no effects
same,phase II response (licking time) vs normal saline,[3],suppressed behavioral responses
